Screens as filed in PubChem.
Rows were chosen to be rich in hits. Some 1.2% of all compounds tested hit in one or more screens of this group.
SR-BI DiI-HDL act = activators of SR-BI mediated HDL lipid uptake; hit rate 0.096% among 320,000; CHO ldlA[mSR-BI] cells, DiI-HDL uptake fluorescence, 3 h; 100 = double the neutral-control signal; activation, % at 12.5 µM;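 active = mean replicate activation of at least 60% and every replicate at or above 60%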;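 also: 0% = median plate neutral-control signal and 100% = twice that signal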
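System: CHO ldlA[mSR-BI] cells / Medium: HEPES-buffered (25 mM, pH 7.4) F12 plus 0.5% BSA / Probe or stimulus: labelled HDL, 10 µg/mL / Doses: single compound concentration, delivered by pin transfer / Schedule: 3 h, 37 °C / Measured by: DiI fluorescence, bottom read / Measure: cell-associated DiI fluorescence as measure of HDL uptake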
FN deposit inh = fibronectin deposition inhibition; AH1F fibroblasts, Alexa488-fibronectin deposition fluorescence, overnight; inhibition, % at 12.6 µM; hit rate 0.086% among 350,000;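 active = mean inhibition across replicates of 30% or more, regardless of how many single replicates reach that level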;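 also: positive control wells lacked labelled fibronectin entirely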
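Assay system: AH1F fibroblasts assembling fluorescent fibronectin matrix; Amount: 10000 AH1F cells per well; Buffer or medium: DMEM, 2% serum; Probe or stimulus: Alexa488-fibronectin, 24 nM final in well; Doses: single compound dose, delivered by pin transfer; Incubation: 1 h adhesion, overnight exposure; Measured by: fluorescence 485/525 nm; Read-out: fibronectin deposition inhibition.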
SR-BI HDL uptake = blocks mouse SR-BI lipid uptake from DiI-HDL. Q61009. ldlA[mSR-BI] CHO cells, DiI-HDL uptake fluorescence, 3 h. inhibition, % at 12.5 µM. hit rate 0.96% among 320,000. AID 488896;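 active = mean replicate inhibition of at least 70% and a set share of replicates each scoring 70 or more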;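 also: 0% = median of neutral control wells and 100% = median of positive control wells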
Target sequence (Q61009 whole entry, looked up): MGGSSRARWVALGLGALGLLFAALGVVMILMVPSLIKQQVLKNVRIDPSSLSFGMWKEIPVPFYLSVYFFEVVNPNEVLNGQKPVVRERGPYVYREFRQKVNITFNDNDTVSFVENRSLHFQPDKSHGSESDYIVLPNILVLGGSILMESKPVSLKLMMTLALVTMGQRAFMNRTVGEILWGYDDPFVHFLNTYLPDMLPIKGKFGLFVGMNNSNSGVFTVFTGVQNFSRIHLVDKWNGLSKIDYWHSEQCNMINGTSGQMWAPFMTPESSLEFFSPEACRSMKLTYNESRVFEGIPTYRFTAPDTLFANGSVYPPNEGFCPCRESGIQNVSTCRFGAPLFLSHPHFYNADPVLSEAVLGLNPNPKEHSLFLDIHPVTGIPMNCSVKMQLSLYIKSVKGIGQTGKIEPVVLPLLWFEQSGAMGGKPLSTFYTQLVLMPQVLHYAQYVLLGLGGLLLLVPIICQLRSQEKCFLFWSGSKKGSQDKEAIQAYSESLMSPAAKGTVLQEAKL
Efflux pump mplx = antifungal efflux pump inhibition, Nile Red retention. S. cerevisiae Candida pump triplex. hit rate 0.44% among 330,000. inhibition, % at 10 µM;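 active = plate passing quality check with inhibition over a set limit, or well fluorescence over plate mean plus 4 SD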;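 also: Nile Red retained in pooled yeast measured as flow cytometry median fluorescence; 0% = buffer negative control and 100% = Enniatin B positive control; higher means more Nile Red kept so more efflux inhibition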
CaV13 FRET inh = Disruptors of the CACNA1D IQ motif to Ca2+-dependent inactivation inhibitor domain association, primary screening, Förster resonance energy transfer in intact living …. HEK cells, CFP/YFP FRET ICDI-IQ, plate reader, 10 min; percent FRET-ratio fall versus neutral wells. hit rate 0.098% among 340,000. AID 743397. inhibition, % at 12.3 µM;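 active = mean replicate inhibition of at least 30% and at least 1% of replicates passing that level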;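 also: 0% = median of the neutral control wells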
Numbers without * were called inactive; u = inconclusive; x = no result shown; + = active, no number.

SMILES | SR-BI DiI-HDL act | FN deposit inh | SR-BI HDL uptake | Efflux pump mplx | CaV13 FRET inh
Cc1ccc2c(C)nc(Nc3nc(CSc4nc5ccccc5s4)cc(=O)[nH]3)nc2c1 | -19 | -3 | 19 | x | -15
Fc1ccc(-c2nc(-c3cccs3)[nH]c2-c2ccc(F)cc2)cc1 | -59 | 1 | 59 | 0 | -5
Cc1cccn2c(=O)c3cc(C#N)c(=NC(=O)c4cccs4)n(CC(C)C)c3nc12 | 12 | -1 | -12 | 0 | +
CCC(C)C(=O)Nc1nc(C)c(-c2csc(Nc3ccc(Cl)cc3)n2)s1 (configuration not stated) | -78 | -2 | 78* | x | -10
C[C@H](CO)N1C[C@H](C)[C@@H](CN(C)Cc2ccccc2)Oc2cc(C3=CCCCC3)ccc2S1(=O)=O | x | 3 | x | x | x
Cn1c(=O)c([N+](=O)[O-])c(NCCc2ccccc2)c2ccccc21 | -15 | -20 | 15 | 0 | -5
COC(=O)c1cc(=O)n(Cc2ccc3c(c2)OCO3)c(=Nc2ccc(F)c(Cl)c2)s1 | -15 | -8 | 15 | 0 | 38*
Cc1cc(=O)oc2ccc(OCC(=O)N3CCc4ccccc43)cc12 | -78 | x | 78* | 0 | x
N#Cc1ccc(-c2csc(NC3=NCCCCC3)n2)cc1 | -75 | -3 | 75* | x | -5
C[C@@H]1CCCCO[C@@H](CN(C)C(=O)CCC(F)(F)F)[C@H](C)CN([C@@H](C)CO)C(=O)c2cc(NS(=O)(=O)c3ccc(Cl)cc3)ccc2O1 | x | -2 | x | x | x
CC(=O)N1CCN(c2ccc(NCc3ccc4c(c3)OCO4)cc2)CC1 | -1 | -3 | 1 | 0 | -5
COc1ccc(COc2cc(-c3cccc(OC)c3)nc3ccc(NC(=O)c4ccc(OC)cc4)cc23)cc1 | -73 | -17 | 73* | 0 | -4
COc1cccc(C2c3[nH]c4ccccc4c3C[C@H]3C(=O)N(CCCCCO)CC(=O)N23)c1 (some centres not stated) | -56 | -1 | 56 | 0 | -21
Cc1ccc(NC(=O)Cn2cc(C=O)c3ccccc32)cc1 | -17 | -1 | 17 | 0 | -2
CCOc1cccc(NC(=O)C2CC(=O)N(C)C(=Nc3ccccc3)S2)c1 (configuration not stated) | -75 | x | 75* | 0 | x
CCOC(=O)c1ccc(S(=O)(=O)N2CCC(C(=O)O)CC2)cc1 | 69* | -11 | -69 | 0 | -6
Cc1cc2cc(CNC(=O)c3ccco3)ccc2n1C | 9 | 2 | -9 | 0 | 56*
COCC(=O)N1CC(=O)N2[C@H](C1)[C@@H](c1ccc(-c3cccnc3)cc1)[C@@H]2CO | x | -2 | x | x | x
COCC(=O)Nc1ccc2c(c1)C(=O)N(C)C[C@H](OC)[C@@H](C)CN(Cc1cc(F)ccc1F)[C@H](C)CO2 | x | 14 | x | x | x
COc1ccc(C2C(=O)c3ccccc3C2=Nc2ccc(Br)cc2)cc1 (configuration not stated) | -94 | 3 | 94* | 0 | -5
C=CCNc1sc(C(=O)c2ccccc2)c(N)c1-c1nc2ccccc2s1 | -91 | x | 91* | 0 | x
CO[C@@H]1CN(C)C(=O)c2cc(NS(C)(=O)=O)ccc2OC[C@@H](C)NC[C@H]1C | x | 0 | x | x | x
Cc1cc(C)cc(OCC(=O)NCCc2nc3ccccc3[nH]2)c1 | 39 | 2 | -39 | 0 | -22
COc1cc2c(cc1NC(=S)Nc1ccccc1C)oc1ccccc12 | -57 | x | 57 | 0 | x
O=C(NCc1ccccc1)c1cc(-n2cnnc2)ccc1Cl | -7 | x | 7 | 0 | -2
SMILES | SR-BI DiI-HDL act | FN deposit inh | SR-BI HDL uptake | Efflux pump mplx | CaV13 FRET inh
C[C@@H]1CN([C@H](C)CO)C(=O)c2cc(NC(=O)c3ccncc3)ccc2O[C@@H](C)CCCCO[C@H]1CN(C)C(=O)Nc1ccccc1 | x | 4 | x | x | x
Cc1ccc(C(=O)n2c3ccccc3c3ccccc32)cc1 | -74 | x | 74* | 0 | 0
C[C@H](CO)N1C[C@H](C)[C@@H](CN(C)S(=O)(=O)c2ccc(F)cc2)Oc2cc(-c3cccc(F)c3)ccc2S1(=O)=O | x | -1 | x | x | x
CO[C@H]1CN(C)C(=O)c2cc(NC(=O)c3ccccc3F)ccc2OC[C@H](C)N(C(=O)c2ccccc2F)C[C@H]1C | x | -1 | x | x | x
Cc1cc(C)c(C)c(C(=O)CSc2nnc(-c3ccc4[nH]c(C)c(C)c4c3)o2)c1C | -84 | x | 84* | 0 | x
CO[C@H]1CN(C)C(=O)c2cc(NC(=O)C3CC3)ccc2OC[C@H](C)N(C)C[C@@H]1C | x | -3 | x | x | x
COc1ccc(C2NCCc3cc(OC)c(OC)cc32)cc1OC (configuration not stated) | -8 | + | 8 | 0 | -5
CCN(CC)CCN1C2=C(C(=O)CC(C)(C)C2)C(c2cccc(F)c2)C2=C1CC(C)(C)CC2=O | 14 | -1 | -14 | 0 | 123*
CC(C)NC(=O)Nc1ccc2c(c1)CC(=O)N(C)C[C@H](C)[C@@H](CN(C)S(C)(=O)=O)O2 | x | 3 | x | x | x
O=C(O)c1ccc(-c2ccc(/C=C3\NC(=O)N(Cc4ccc(Cl)cc4)C3=O)o2)cc1 | x | 9 | x | x | 48*
CO[C@H]1CN(C)C(=O)c2ccc(NC(=O)Nc3ccc(Cl)c(Cl)c3)cc2OC[C@H](C)NC[C@H]1C | x | 16 | x | x | x
COc1cccc(CN2[C@@H]3CNC[C@H]2C3c2ccc(-c3ccc(C)cc3)cc2)c1 (some centres not stated) | x | -4 | x | x | x
N#CCCN(C(=O)COC(=O)c1ccc(S(=O)(=O)N2CCOCC2)cc1)c1ccccc1 | 22 | -35 | -22 | 0 | -4
COc1ccc(Cl)cc1NC(=O)NCC1CCN(Cc2cc(C)ccc2C)CC1 | -41 | 1 | 41 | 0 | -20
O=C(Nc1ccc([N+](=O)[O-])cc1)Nc1nc(-c2ccc(Cl)s2)cs1 | -84 | -5 | 84* | 0 | -2
O=C(C[C@H]1CC[C@H]2[C@@H](COC[C@H](O)CN2Cc2ccc(Cl)cc2)O1)Nc1nccs1 | x | -15 | x | x | x
COc1ccc(NC(=O)Nc2cc3oc4ccccc4c3cc2OC)cc1 | -98 | 3 | 98* | 0 | -5
COc1ccc(S(=O)(=O)N(C)C[C@@H]2OCCCC[C@@H](C)Oc3ccc(NC(=O)Nc4ccc(C(F)(F)F)cc4)cc3C(=O)N([C@@H](C)CO)C[C@@H]2C)cc1 | x | -12 | x | x | x
CCCCOc1ccc(/C=C/C2=CC(C)(C)NC(=S)N2)cc1OCC | -89 | -20 | 89* | 0 | -5
COc1cc(OC)c(C=CC(=O)c2ccccc2O)c(OC)c1 | -73 | -4 | 73* | x | -5
CCCN(CCC)c1nc(N)nc(-c2cc(Cl)ccc2OC)n1 | -82 | x | 82* | 0 | -7
Cc1ccc(Nc2nc3ccccc3nc2Nc2c(C)n(C)n(-c3ccccc3)c2=O)cc1 | -92 | -6 | 92* | 0 | -4
O=C(NC1CCC1)[C@H]1[C@H](CO)[C@H]2Cn3c(ccc(-c4ccncc4)c3=O)[C@@H]1N2Cc1cocn1 | x | -4 | x | x | x
Cc1ccc(-c2c[n+](CC(=O)Nc3ccc(C)cc3C)c3n2CCC3)cc1 | u | -2 | -66 | 0 | -20
O=C(CN(Cc1ccco1)C(=O)Cn1nnc(-c2ccc(F)cc2)n1)NC1CCCC1 | -18 | -25 | 18 | 0 | -3
COc1ccccc1NCc1cc(=O)oc2c(C)c(O)ccc12 | -73 | 2 | 73* | 0 | -4
